Screens (PubChem)
H69AR growth 86K: proliferation blockers of H69AR lung cancer cells, primary screen, cell-based, human, 86K library | H69AR lung tumor viability, ATP luminescence, 72 h; stronger effect = lower value | viability, % at 10 µM | actives 6% (n = 85,000);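 active means viability at or below 40%; inactive means viability above 40%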;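 further: multidrug resistant small cell line overexpressing MRP-1 efflux transporter; 100% = mean luminescence of untreated control wells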
Fibroblast inh: antiproliferative effect on LL 47 fibroblasts – human, LL 47 cells, CellTiter-Glo luminescence, primary screen; AID 719, 2007; LL 47 human lung fibroblast viability, ATP luminescence; stronger effect = lower value; actives 1.1% (n = 85,000); viability, % at 10 µM;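 active means viability at or below 50% in the single dose screen; inactive means viability above 50%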;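 further: compound exposure lasted 72 h before the ATP readout; 100% = median luminescence of untreated cell-only wells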
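Material: human lung fibroblast line LL 47, low passage; Evaluation: viability percentage against median untreated-cell control; Buffer or medium: 15% FBS in IMEM; Incubation: 72 h compound exposure at 37 °C after overnight plating; Dosing: 0.1% DMSO in all compound wells; Measured by: CellTiter-Glo luminescence.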
HCT116 PTEN-null: growth suppression of PTEN-null HCT116, primary screen, cell-based, CellTiter-Glo; HCT116 PTEN-null viability, 60 h; stronger effect = lower value; viability, % at 10 µM; actives 1.2% (n = 140,000); AID 827, 2007;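 active means viability at or below a set limit, 4 SD under the median of all tested compounds, cut at about 3.7% in these data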;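 further: PTEN knockout HCT116 line with beta catenin targeted HCT116 as companion control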
HUVEC prolif 384: inhibitors of HUVEC proliferation, primary screen, cell-based, 384-well; CellTiter-Glo luminescence, 72 h; stronger effect = lower value; viability, % at 10 µM (by protocol); actives 1.1% (n = 86,000);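 active means viability at or below 30%; inactive means viability above 30%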;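 further: 100% = median luminescence of DMSO-only cell control wells on each plate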
HCT116 bCat-KO: primary screen for growth suppressors in beta-catenin knockout HCT116 cells (colon tumor, human); AID 818, 2007; HCT116 beta-catenin knockout viability, CellTiter-Glo, 60 h; stronger effect = lower value; actives 1.5% (n = 140,000); viability, % at 10 µM;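 active means viability at or under a set limit, the compound median less 4 SD, cut at about 6% in these data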;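 further: 0% = Hyamine 1622 control at 20 µM and 100% = untreated cell control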
Active calls of the source: *; . = not tested or not shown. This is one part of a sample in which hits are shown more often than they occur.

SMILES	H69AR growth 86K	Fibroblast inh	HCT116 PTEN-null	HUVEC prolif 384	HCT116 bCat-KO
C=CCNc1nc(Nc2ccc([N+](=O)[O-])cc2)nc(OCC)n1	.	.	95	.	93
Cc1ccc(N/C=C/C(=O)C(C)(C)C)c(O)c1	81	102	77	86	75
CCCC(=O)NCCc1cc(OC)c(OC)cc1Br	.	.	103	.	88
CCOC(=O)c1ccc(NC(=O)c2cn(CCC#N)nc2-c2ccc3c(c2)OCCO3)cc1	.	.	84	.	96
COc1ccc(OC)c(NS(=O)(=O)c2ccc(NC(C)=O)cc2)c1	34*	93	67	91	76
COCCn1c(=S)[nH]c2cc(C(=O)N3CCN(c4ccc(F)cc4)CC3)ccc2c1=O	35*	92	83	91	89
CC(C)CNC(=O)C(=O)N/N=C/c1cccs1	.	.	93	.	101
Cc1csc(SCC(=O)Nc2sc3c(c2C#N)CCC3)n1	32*	94	47	78	48
O=S(=O)(CC(CN1CCCC1)N1CCCC1)c1ccc2ccccc2c1 (stereo not drawn)	1.9*	3.5*	2.1*	18*	1.9*
Cc1ccc(NC(=O)c2cc([N+](=O)[O-])ccc2NCc2cccnc2)cc1	.	.	53	.	43
N#Cc1ccc(-c2csc(NNC(=O)c3ccc(Br)cc3)n2)cc1	.	.	4	.	2.8*
O=C(Oc1cccc2cccnc12)c1cccs1	1.6*	3.4*	1.9*	52	4.1*
Cc1ccc(-c2nc3ccccc3[nH]2)cc1NC(=O)c1ccco1	.	107	86	96	95
CC(=O)c1ccccc1Oc1nc(CN2CCOCC2)nc2scc(-c3cccs3)c12	30*	.	57	75	61
O=C(CCl)N1N=C(c2ccco2)CC1c1cccs1 (stereo not drawn)	.	.	1.9*	.	3.2*
CN(C)c1ccc(-c2nn3c(-c4ccc(Cl)cc4Cl)nnc3s2)cc1	14*	85	35	45	34
Cc1ccc2[nH]c3c(c2c1)CN(C(=O)CN1CCN(c2cccc(C)c2C)CC1)CC3	42	106	66	69	67
Cn1c(=O)c2c(nc(N/N=C/c3ccc(OC(=O)c4ccco4)cc3)n2Cc2ccccc2)n(C)c1=O	.	.	58	.	59
CCOc1ccc(NC(=O)CN2CCN(CC(=O)Nc3ccc(F)cc3)CC2)cc1	30*	89	95	98	93
N#Cc1c(-c2ccccc2)c(-c2ccccc2)nn(CC(=O)NNC(=O)Nc2ccc(Cl)c(Cl)c2)c1=O	.	.	29	.	35
CCn1cc([N+](=O)[O-])c(C(=O)Nc2ccn(Cc3ccccc3F)n2)n1	.	.	97	.	96
Cc1cc(C)c2nc(SCC(=O)NCCN3C(=O)CSC3=O)cc(C)c2c1	.	.	82	.	95
CCCCN(CCCC)C(=O)c1nsnc1-c1ccccc1O	89	92	87	105	96
CC(=O)c1cccc(NC(=O)COc2cc3oc(=O)c(CC(C)O)c(C)c3cc2Cl)c1 (stereo not drawn)	.	.	94	.	91
CN1C2C=C3C(C#N)=C(N)C(C#N)(C#N)[C@@H](c4cccs4)C3C1CC2 (stereo partly drawn)	75	90	93	94	94
SMILES	H69AR growth 86K	Fibroblast inh	HCT116 PTEN-null	HUVEC prolif 384	HCT116 bCat-KO
Nc1nc2ccc(S(=O)(=O)N3CCCCC3)cc2s1	0.7*	47*	83	82	91
Cn1c(=O)c2c(nc(Oc3ccc4c(c3)OCO4)n2Cc2ccc(Br)cc2)n(C)c1=O	18*	30*	.	22*	.
CCn1cc(C(=O)N2CCc3ccccc32)c(=O)c2cc(S(=O)(=O)N(C)C3CCCCC3)ccc21	.	.	66	.	65
NC(=O)c1c(NC(=O)CSc2nnc(Cc3ccccc3)n2Cc2ccco2)sc2c1CCC2	5.6*	85	73	79	78
Cc1cc(=O)n2c3c(sc2n1)C(=O)N(Cc1ccccc1)C3=O	1.1*	67	91	74	95
O=C(/C=C/c1ccc(Cl)cc1Cl)N1CCN(c2ccccc2[N+](=O)[O-])CC1	.	.	100	.	77
O=S(=O)(NCCc1ccccc1)c1ccc(Cl)nc1	.	.	96	.	97
Cc1ccc2nc(N(CCCN(C)C)C(=O)CCc3ccccc3)sc2c1	.	.	1.5*	.	2.4*
Cc1cc(F)ccc1S(=O)(=O)Nc1ccccc1C(=O)Nc1ncn[nH]1	94	104	88	88	99
CCOc1ccccc1NC(=O)CN(c1ccc(OC)cc1)S(=O)(=O)c1c(C)noc1C	88	47*	13	47	18
O=C(CNC(=O)c1ccccc1)N/N=C/c1ccc([N+](=O)[O-])o1	.	.	21	.	15
O=c1ccc2cc(O)c(O)cc2o1	37*	85	77	70	80
Cc1ccc(Cn2nc(C)c(NC(=O)CSc3nc4c(c(C(F)(F)F)n3)CCc3ccccc3-4)c2C)cc1	.	.	7	.	46
Cc1nc([N+](=O)[O-])c(Br)n1CC(=O)c1ccc2ccccc2c1	0.4*	56	26	42	24
Cc1ccc(Sc2ncnc3onc(C)c23)cc1	78	91	79	80	83
CCCCNCc1cc(Br)c(OCc2cccs2)c(OC)c1	.	.	1.3*	.	1.4*
COc1ccc(OC)c(Nc2cc(C)nc3nc(C)nn23)c1	22*	82	56	75	59
Cc1ccc(NCc2nnc(SC(C)C(=O)N/N=C/c3ccc(C)o3)n2-c2ccccc2)cc1 (stereo not drawn)	.	.	97	.	92
CCc1cc(-c2[nH]ncc2-c2ccc3c(c2)OCO3)c(O)cc1O	79	71	45	9.7*	48
O=c1ccsn1Cc1ccccc1	1.3*	8.6*	5	83	1.3*
COc1ccc(N(CC(=O)Nc2nc3ccc(C)cc3s2)S(=O)(=O)c2c(C)nn(C)c2C)cc1	15*	86	32	73	26
O=C1c2ccccc2NC(c2ccccc2Cl)N1N=C1CCCCCC1 (stereo not drawn)	.	.	76	.	87
CC(C)C(=O)N(c1cc2sc(=O)oc2c2ccccc12)S(=O)(=O)c1cccs1	22*	97	93	103	101
CC1(C)Cc2ccccc2C(N/N=C/c2cccc(F)c2)=N1	.	.	91	.	100
CNC(CC(=O)c1ccc([N+](=O)[O-])cc1)C(Cl)(Cl)Cl (stereo not drawn)	.	.	3.4*	.	2.6*
CCCCNc1c2c(nc3c(-c4ccccc4)c(C)nn13)CCC2	27*	84	87	80	85
